{"source": "paper PMC11604526", "about": "(Cell Reports Medicine, 2024)", "key": {"GAT-1-Synt1A complex": {"target": "GAT-1-Synt1A complex (Mus musculus, UniProt P31648)", "assay_type": "in vivo", "conditions": "intranasally given days 5-11 after photothrombotic stroke; n = 5", "in_short": "(§1)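 Dissected tissue was lysed on ice for 30 min in ice-cold RIPA buffer (50 mM Tris-HCl pH 7.4, 150 mM NaCl, 1 mM EDTA, 1% NP-40, 0.1% SDS, 0.5% deoxycholate, protease inhibitors). Lysates were spun at 12,000 ×g for 15 min at 4°C, and supernatant was precleared 1 h at 4°C with protein G magnetic beads before co-IP. Blots were probed with anti-GAT-1 (1:4000) and anti-syntaxin1A (1:4000).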"}, "[1]": {"tested_on": "mice with photothrombotic stroke", "assay": "Motor function", "assay_type": "in vivo, mouse", "in_short": "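Photothrombotic stroke was induced with rose bengal, holding body temperature at 37 ± 0.5°C. For grid walking, each mouse walked freely for 5 min on a wire grid 50 cm high. For the cylinder task, mice explored a clear cylinder (15 cm tall, 10 cm diameter) for 5 min, and only rears with both forelimbs clearly visible were timed. Tests ran 7 days before stroke and at set days after stroke.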"}, "GAT-1 [2]": {"target": "GAT-1 (Mus musculus, UniProt P31648)", "assay": "3H-GABA uptake assay in cultured neurons", "assay_type": "cell-based", "conditions": "1 h drug preincubation; 10 nM 3H-GABA + 30 μM GABA, 37°C 1 h; n = 5", "in_short": "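Primary cortical neurons from E16 mice were grown on poly-L-ornithine in Neurobasal with 2% B27. Cells were rinsed twice in 37°C HBSS, equilibrated 10 min, then preincubated 1 h in drug-containing HBSS. Uptake was started with 3H-GABA (10 nM final) plus unlabeled GABA (30 μM final), 37°C for 1 h. It was stopped by three ice-cold HBSS washes, solubilised in 0.1 M NaOH, and read by scintillation counting plus BCA protein assay. Analysis used a two-tailed t test.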"}, "GAT-1 [3]": {"tested_on": "GAT-1", "assay": "3H-GABA uptake in HEK293 cells overexpressing GAT-1", "assay_type": "cell-based", "conditions": "n = 5", "in_short": "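HEK293 cells were kept in MEM with 10% FBS and transduced with lentiviral GAT-1-EGFP. These GAT-1-overexpressing cells were incubated with peptide (100 nM), or with the mutant control peptide at the same concentration, before 3H-GABA uptake was measured.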"}, "[4]": {"tested_on": "extracellular GABA ([GABA]o)", "assay": "Extracellular GABA in peri-infarct cortex", "assay_type": "in vivo, mouse", "conditions": "intranasal administration; Figure S6A; n = 5", "in_short": "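A CMA7 microdialysis probe was placed in peri-infarct cortex (AP 0, ML −0.65, DV −1.5 mm from bregma). It was perfused at 1 μL/min with bicarbonate-buffered saline containing 10 mM glucose. Dialysate was collected in 20-min fractions over 2 h, and the second fraction was analysed. GABA was measured by ELISA (activator, 37°C for 15 min in the dark, stop solution, A450).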"}, "[5]": {"tested_on": "layer 5 peri-infarct pyramidal neurons", "assay": "Whole-cell recordings in acute brain slices from treated mice", "assay_type": "in vivo, mouse", "conditions": "intranasal administration"}, "[6]": {"tested_on": "pyramidal neurons in the peri-infarct cortex", "assay": "Fiber photometry of GCaMP6s Ca2+ signal", "assay_type": "in vivo, mouse", "conditions": "intranasal administration; Figures S6F, S6G", "in_short": "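AAV-CaMKII-GCaMP6s was injected into the peri-infarct cortex (AP 0, ML −2.0, DV −1.3 mm from bregma). An optical fibre (230 μm OD, 0.37 NA) was implanted at the same site. GCaMP6s fluorescence was excited with a 488 nm LED at 20 μW at the fibre tip and recorded by fibre photometry.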"}, "rats subjected to tMCAO [7]": {"tested_on": "rats subjected to tMCAO", "assay": "Sensorimotor function after tMCAO", "assay_type": "in vivo", "conditions": "rat tMCAO, intranasal days 5-11 after stroke", "in_short": "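For grid walking, rats walked 5 min on a wire grid 60 cm high. For the cylinder task, rats explored a cylinder (30 cm tall, 20 cm diameter) for 5 min. For sticky tape, rats were handled 30 min/day for 3 days first. Ratio of interest = seconds attending to stimulus/30, averaging the best two trials. Sticky-tape ratio = left forepaw ratio/right forepaw ratio.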"}, "rats subjected to tMCAO [8]": {"tested_on": "rats subjected to tMCAO", "assay": "Morris water maze after tMCAO", "assay_type": "in vivo", "conditions": "rat tMCAO, intranasal days 5-11", "in_short": "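Rats were habituated to the maze (180 cm diameter, opacified water, drained daily) 1 day beforehand. In learning trials, rats swam up to 60 s to reach a hidden platform 1.2 cm below the surface. A probe trial without the platform ran 24 h after the last learning trial. Swimming was recorded by overhead video tracking.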"}, "[9]": {"assay": "Concentration of ZLQ-3-1 in brain tissue", "assay_type": "in vivo, rat", "conditions": "intranasal delivery; brain homogenate, LC-MS/MS", "in_short": "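Brain tissue was quantified by LC-MS/MS with verapamil run alongside. The test compound eluted at 1.45 min and verapamil at 1.65 min.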"}, "GAT-1-Synt1A interaction": {"target": "GAT-1-Synt1A interaction (Rattus norvegicus, UniProt P23978)", "assay": "Co-IP of Synt1A-GAT-1 complexes after tMCAO", "assay_type": "in vivo", "conditions": "intranasally given days 5-11 after stroke", "in_short": "as §1"}, "[10]": {"tested_on": "extracellular GABA ([GABA]o)", "assay": "Extracellular GABA after tMCAO", "assay_type": "in vivo, rat", "conditions": "intranasal delivery; Figure 6F; n = 5"}, "infarct volume": {"tested_on": "infarct volume", "assay": "Infarct volume", "assay_type": "in vivo", "conditions": "Nissl staining 12 days after stroke; n = 8", "in_short": "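Coronal 40 μm vibratome sections were stained in Nissl solution at 40°C for 10 min. Infarct size was measured on microscope images.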"}, "mice [11]": {"tested_on": "mice", "assay": "Open field test", "assay_type": "in vivo, mouse", "conditions": "5 min; n = 14"}, "mice [12]": {"tested_on": "mice", "assay": "Conditioned place preference", "assay_type": "in vivo, mouse", "conditions": "n = 10", "in_short": "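During pretest and test, mice had free access to both chambers for 15 min. Vehicle-group mice received vehicle injections morning and afternoon; all other steps matched the compound group. Apparatus was cleaned with 75% alcohol after each pretest, training and test session.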"}, "[13]": {"conditions": "5 mg/kg intranasally days 5-11 after stroke, test day 12"}}, "note": "Entries after “also recorded” stand apart in the source; their conditions may differ.", "data": [{"substance": "Glucose-D-Arg-Dmt-Cha-D-Lys-D-Arg-NH2 [ZLQ-3-1]", "values": [{"measurement": "stroke-induced GAT-1-Synt1A interaction, intranasal dosing", "setting": "GAT-1-Synt1A complex", "value": "reversed stroke-induced GAT-1-Synt1A interaction"}, {"measurement": "impairment of motor functions, intranasal 5 mg/kg", "setting": "[1]; [13]", "value": "attenuated the impairment of motor functions"}, {"measurement": "motor functional recovery of ZLQ-3-1-treated versus ZLQ-3-treated mice", "setting": "[1]; [13]", "value": "better motor functional recovery than ZLQ-3-treated mice"}, {"measurement": "impairment of motor functions, intraperitoneal dosing", "setting": "[1]; 2.5, 5, 10, or 20 mg/kg i.p. days 5-11 after stroke, test day 12", "value": "attenuated the impairment of motor functions dose dependently"}, {"measurement": "long-term motor functional recovery, WT mice", "setting": "[1]; intranasal treatment days 5-11 after stroke, Figure S5K", "value": "long-lasting motor functional recovery effects"}, {"measurement": "3H-GABA uptake in cultured neurons", "setting": "GAT-1 [2]", "value": "significantly increased ^3H-GABA uptake"}, {"measurement": "reuptake of GABA by GAT-1, HEK293 cells overexpressing GAT-1", "setting": "GAT-1 [3]", "value": "did not directly affect the reuptake of GABA by GAT-1"}, {"measurement": "stroke-induced increase in extracellular GABA", "setting": "[4]", "value": "reversed stroke-induced increases in extracellular GABA"}, {"measurement": "stroke-induced increase in tonic inhibition", "setting": "[5]; Figures S6B, S6C", "value": "reversed stroke-induced increases"}, {"measurement": "inhibitory synaptic transmission (sIPSC)", "setting": "[5]; Figures S6D, S6E", "value": "increased inhibitory synaptic transmission"}, {"measurement": "stroke-induced decline in cortical excitability, WT mice", "setting": "[6]", "value": "prevented stroke-induced decline in cortical excitability"}, {"measurement": "foot faults in the grid-walking task", "setting": "rats subjected to tMCAO [7]", "value": "decreased foot faults"}, {"measurement": "forelimb sticky-tape ratio in modified sticky-tape test", "setting": "rats subjected to tMCAO [7]", "value": "increased forelimb sticky-tape ratio"}, {"measurement": "forelimb symmetry index in the cylinder task", "setting": "rats subjected to tMCAO [7]", "value": "decreased"}, {"measurement": "somatosensory and motor functions", "setting": "rats subjected to tMCAO [7]; tests days 4, 12, 19, 26", "value": "significantly improved somatosensory and motor functions"}, {"measurement": "swimming speed", "setting": "rats subjected to tMCAO [8]", "value": "did not affect swimming speed"}, {"measurement": "target entries in the probe test", "setting": "rats subjected to tMCAO [8]", "value": "increased target entries"}, {"measurement": "time spent in target quadrant in the probe test", "setting": "rats subjected to tMCAO [8]", "value": "increased"}, {"measurement": "latency (time to reach the platform)", "setting": "rats subjected to tMCAO [8]; training trials", "value": "significantly decreased latency"}, {"measurement": "brain exposure of ZLQ-3-1 (time course of concentrations in brain tissue)", "setting": "[9]", "value": "rapid and long-lasting brain exposure; also recorded: high brain exposure"}, {"measurement": "stroke-induced GAT-1-Synt1A interaction in the hippocampus", "setting": "GAT-1-Synt1A interaction", "value": "reversed stroke-induced GAT-1-Synt1A interaction"}, {"measurement": "stroke-induced GAT-1-Synt1A interaction in the peri-infarct cortex", "setting": "GAT-1-Synt1A interaction", "value": "reversed stroke-induced GAT-1-Synt1A interaction"}, {"measurement": "stroke-induced increase in [GABA]o in the peri-infarct cortex", "setting": "[10]", "value": "reversed"}, {"measurement": "infarct volume", "setting": "infarct volume", "value": "did not change infarct volume"}, {"measurement": "locomotor activity (open field test: total distance, velocity)", "setting": "mice [11]", "value": "did not affect locomotor activity"}, {"measurement": "conditioned place preference", "setting": "mice [12]", "value": "did not affect"}]}]}
